This is an account of results in ChEMBL document CHEMBL5154645, “Potent Anti-SARS-CoV-2 Activity by the Natural Product Gallinamide A and Analogues via Inhibition of Cathepsin L” (J Med Chem, 2022).

As a reminder, the IC90 is the concentration needed for an effect of 90%. For orientation: IC50 means the midpoint of a concentration-inhibition curve. The CC50 is the concentration at which the toxic effect on the cells reaches its halfway point.

Calls of active or inactive are those of the source. The rule behind the calls is not given here. Some results are limits rather than exact numbers.

The target of one series is T1, Procathepsin L (Homo sapiens, UniProt P07711). The experiment in a line: Inhibition of human recombinant Cathepsin L assessed as Apparent inhibition constant using Z-FR-AMC as substrate […] by fluorometric assay. As to conditions: read-out: Ki(app).
Target sequence in this assay (P07711 whole entry): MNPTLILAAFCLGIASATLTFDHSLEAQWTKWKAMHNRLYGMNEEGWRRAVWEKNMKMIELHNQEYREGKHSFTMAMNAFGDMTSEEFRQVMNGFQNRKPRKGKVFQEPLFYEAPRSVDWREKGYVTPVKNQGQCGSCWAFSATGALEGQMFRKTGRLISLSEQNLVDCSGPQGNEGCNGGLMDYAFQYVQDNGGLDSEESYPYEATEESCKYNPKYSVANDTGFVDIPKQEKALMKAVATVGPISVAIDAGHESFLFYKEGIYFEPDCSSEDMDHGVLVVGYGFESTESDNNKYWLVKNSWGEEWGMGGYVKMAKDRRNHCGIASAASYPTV
Take `CC[C@H](C)[C@@H](C(=O)O[C@@H](CC(C)C)C(=O)N[C@@H](CC(C)C)C(=O)N[C@@H](C)/C=C/C(=O)N1C(=O)C=C(OC)[C@@H]1C)N(C)C` [GALLINAMIDE A]: the Ki came to 7.95 nM.

The next series concerns SARS-CoV-2. The series is described as follows: Anti viral activity against SARS-CoV-2 infected in African green monkey veroE6 assessed as reduction in viral load. The class given is functional, Severe acute respiratory syndrome coronavirus 2, Vero E6.
Details: not given
On to `CC[C@H](C)[C@@H](C(=O)O[C@@H](CC(C)C)C(=O)N[C@@H](CC(C)C)C(=O)N[C@@H](C)/C=C/C(=O)N1C(=O)C=C(OC)[C@@H]1C)N(C)C` [GALLINAMIDE A], for which the IC90 came out at 88 nM.

A further series deals with T2, Procathepsin L (Mus musculus, UniProt P06797).
T2 sequence (P06797 whole entry): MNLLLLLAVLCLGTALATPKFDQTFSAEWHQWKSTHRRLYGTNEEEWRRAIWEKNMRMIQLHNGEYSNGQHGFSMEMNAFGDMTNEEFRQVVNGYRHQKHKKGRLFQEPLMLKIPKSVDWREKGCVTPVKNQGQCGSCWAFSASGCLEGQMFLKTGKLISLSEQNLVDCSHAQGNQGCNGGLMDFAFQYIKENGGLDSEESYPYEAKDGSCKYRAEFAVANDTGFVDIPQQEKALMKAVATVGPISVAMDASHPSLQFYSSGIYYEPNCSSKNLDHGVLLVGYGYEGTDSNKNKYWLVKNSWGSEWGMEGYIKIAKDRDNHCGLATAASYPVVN
The experiment in a line: Inhibition of mouse Cathepsin L assessed as Apparent inhibition constant using Z-FR-AMC as substrate inubated for 30 mins by fluorometric assay. As to conditions: read-out: Ki(app). The method, boiled down:
(§1)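 Human CatL, human CatB or mouse CatL at 1 nM, at 25 °C in pH 5.5 Na acetate/DTT/EDTA/NaCl buffer. Reactions held 40 μM Z-FR-AMC and 555.56 to 0.01 nM compound, in quadruplicate. Product formation was measured at 6 min intervals for 1 h and normalized to DMSO wells. kobs came from inactivation curves. kinact and KIapp were obtained by nonlinear regression of kobs = kinact[I]/(KIapp + [I]); their ratio was then calculated.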
`CC[C@H](C)[C@@H](C(=O)O[C@@H](CC(C)C)C(=O)N[C@@H](CC(C)C)C(=O)N[C@@H](C)/C=C/C(=O)N1C(=O)C=C(OC)[C@@H]1C)N(C)C` [GALLINAMIDE A]: the Ki was determined as 5.29 nM.

The next series has as its target T3, Cathepsin K (Homo sapiens, UniProt P43235).
T3 sequence (P43235 whole entry): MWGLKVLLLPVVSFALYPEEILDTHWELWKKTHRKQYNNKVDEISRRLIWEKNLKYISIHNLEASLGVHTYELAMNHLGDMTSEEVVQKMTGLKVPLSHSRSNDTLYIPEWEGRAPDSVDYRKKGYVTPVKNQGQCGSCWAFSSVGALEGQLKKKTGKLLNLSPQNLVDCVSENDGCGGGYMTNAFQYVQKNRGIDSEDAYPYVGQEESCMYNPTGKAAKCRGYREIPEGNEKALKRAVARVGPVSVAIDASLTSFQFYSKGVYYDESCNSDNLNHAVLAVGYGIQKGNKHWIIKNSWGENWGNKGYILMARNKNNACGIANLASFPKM
The series is described as follows: Inhibition of human recombinant Cathepsin K assessed remaining activity using Z-FR-AMC as substrate incubated for 30 mins by fluorometric assay.
Details: not given
The essentials:
(§2)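 Recombinant human cathepsins: L, B, V and K at 1.11 nM, S at 4.44 nM. Each was preincubated 30 min at 25 °C with 3333 to 0.006 nM compound. Z-FR-AMC was added at 40 μM final. AMC release rate over 0–30 min was compared with DMSO (ex/em 360/460). IC50 from four technical replicates.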
Turning to `CC[C@H](C)[C@@H](C(=O)O[C@@H](CC(C)C)C(=O)N[C@@H](CC(C)C)C(=O)N[C@@H](C)/C=C/C(=O)N1C(=O)C=C(OC)[C@@H]1C)N(C)C` [GALLINAMIDE A], the IC50 stood at 79.6 nM.

Another series addresses T1, Procathepsin L. The experiment in a line: Inhibition of human recombinant Cathepsin L assessed as Kinact using Z-FR-AMC as substrate inubated for 30 mins by fluorometric assay.
Details: not given
The essentials:
as §1
Target sequence in this assay (P07711 114-333 limits assumed): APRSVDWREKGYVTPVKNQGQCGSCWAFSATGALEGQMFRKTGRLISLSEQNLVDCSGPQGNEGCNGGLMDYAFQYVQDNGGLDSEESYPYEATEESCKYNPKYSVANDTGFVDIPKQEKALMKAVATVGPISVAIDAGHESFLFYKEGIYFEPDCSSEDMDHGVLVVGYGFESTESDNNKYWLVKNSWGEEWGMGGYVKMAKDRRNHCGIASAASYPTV
In the case of `CC[C@H](C)[C@@H](C(=O)O[C@@H](CC(C)C)C(=O)N[C@@H](CC(C)C)C(=O)N[C@@H](C)/C=C/C(=O)N1C(=O)C=C(OC)[C@@H]1C)N(C)C` [GALLINAMIDE A], the Kinact was 4.75 10^-3/s.

A further series deals with T4, Cathepsin L2 (Homo sapiens, UniProt O60911).
T4 sequence (O60911 whole entry): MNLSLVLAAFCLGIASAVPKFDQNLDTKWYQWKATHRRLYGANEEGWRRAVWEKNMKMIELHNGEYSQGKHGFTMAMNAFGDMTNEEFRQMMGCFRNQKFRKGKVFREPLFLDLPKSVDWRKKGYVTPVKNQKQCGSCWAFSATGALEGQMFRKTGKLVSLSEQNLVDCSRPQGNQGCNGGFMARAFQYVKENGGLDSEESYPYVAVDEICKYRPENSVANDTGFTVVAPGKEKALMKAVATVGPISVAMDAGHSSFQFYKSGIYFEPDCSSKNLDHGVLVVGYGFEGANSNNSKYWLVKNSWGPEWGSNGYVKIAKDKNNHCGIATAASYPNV
The series is described as follows: Inhibition of human recombinant Cathepsin V assessed remaining activity using Z-FR-AMC as substrate incubated for 30 mins by fluorometric assay.
Details: not given
The method, boiled down: as §2
On to `CC[C@H](C)[C@@H](C(=O)O[C@@H](CC(C)C)C(=O)N[C@@H](CC(C)C)C(=O)N[C@@H](C)/C=C/C(=O)N1C(=O)C=C(OC)[C@@H]1C)N(C)C` [GALLINAMIDE A], for which the concentration for half-maximal inhibition (IC50) turned out to be 697 nM.

For the next series, the system named is SARS-CoV-2. The experiment in a line: Synergistic antiviral activity against SARS-CoV-2 infected in human HEK293 cells expressing TMPRSS2 as inhibition of viral entry in presence of Na-famostat mesylate. The class given is functional, organism-based. To be noted: Severe acute respiratory syndrome coronavirus 2.
Take `CC[C@H](C)[C@@H](C(=O)O[C@@H](CC(C)C)C(=O)N[C@@H](CC(C)C)C(=O)N[C@@H](C)/C=C/C(=O)N1C(=O)C=C(OC)[C@@H]1C)N(C)C` [GALLINAMIDE A]: the outcome was Active.

The target of a further series is T5, Procathepsin L (Mus musculus) (UniProt P06797).
T5 sequence (whole entry): T2 sequence (P06797 whole entry)
The experiment in a line: Inhibition of mouse Cathepsin L assessed as Kinact using Z-FR-AMC as substrate inubated for 30 mins by fluorometric assay.
Details: not given
The essentials: as §1
As for `CC[C@H](C)[C@@H](C(=O)O[C@@H](CC(C)C)C(=O)N[C@@H](CC(C)C)C(=O)N[C@@H](C)/C=C/C(=O)N1C(=O)C=C(OC)[C@@H]1C)N(C)C` [GALLINAMIDE A], the Kinact was 5.69 10^-3/s.

Another series has as its target T6, Cathepsin B (Homo sapiens, UniProt P07858). The series is described as follows: Inhibition of human recombinant Cathepsin B assessed as Apparent inhibition constant using Z-FR-AMC as substrate inubated for 30 mins by fluorometric assay. As to conditions: read-out: Ki(app). The method, boiled down:
as §1
In the case of `CC[C@H](C)[C@@H](C(=O)O[C@@H](CC(C)C)C(=O)N[C@@H](CC(C)C)C(=O)N[C@@H](C)/C=C/C(=O)N1C(=O)C=C(OC)[C@@H]1C)N(C)C` [GALLINAMIDE A], the Ki came to 117 nM.

A further series relates to Vero C1008. The experiment in a line: Cytotoxicity against cells African green monkey Vero E6 cells incubated for 24 to 72 hrs by alamar blue assay. It counts as toxicity, cell-based. As to conditions: chlorocebus sabaeus, time 24-72 hrs. The method, boiled down:
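VeroE6 cells in DMEM with 10% FCS were seeded at 5 × 10^4 per well. After adherence, cells were given varying compound concentrations for 24 or 72 h at 37 °C, 5% CO2. Alamar Blue HS was added for a further 2–4 h. Viability was read as fluorescence at ex/em 560/590 nm.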
For orientation: Resazurin is reduced to fluorescent resorufin, in cell work by metabolically active cells.
Molecule `CC[C@H](C)[C@@H](C(=O)O[C@@H](CC(C)C)C(=O)N[C@@H](CC(C)C)C(=O)N[C@@H](C)/C=C/C(=O)N1C(=O)C=C(OC)[C@@H]1C)N(C)C` [GALLINAMIDE A] gave a cytotoxic concentration (CC50) above 100000 nM.

Another series has as its target T6, Cathepsin B. The experiment in a line: Inhibition of human recombinant Cathepsin B assessed remaining activity using Z-FR-AMC as substrate incubated for 30 mins by fluorometric assay.
Details: not given
The essentials: as §2
Take `CC[C@H](C)[C@@H](C(=O)O[C@@H](CC(C)C)C(=O)N[C@@H](CC(C)C)C(=O)N[C@@H](C)/C=C/C(=O)N1C(=O)C=C(OC)[C@@H]1C)N(C)C` [GALLINAMIDE A]: the IC50 was determined as 7.34 nM.

In another series the target is Cathepsin S (Homo sapiens, UniProt P25774). The experiment in a line: Inhibition of human recombinant Cathepsin S assessed remaining activity using Z-FR-AMC as substrate incubated for 30 mins by fluorometric assay.
Cathepsin S, sequence (P25774 whole entry): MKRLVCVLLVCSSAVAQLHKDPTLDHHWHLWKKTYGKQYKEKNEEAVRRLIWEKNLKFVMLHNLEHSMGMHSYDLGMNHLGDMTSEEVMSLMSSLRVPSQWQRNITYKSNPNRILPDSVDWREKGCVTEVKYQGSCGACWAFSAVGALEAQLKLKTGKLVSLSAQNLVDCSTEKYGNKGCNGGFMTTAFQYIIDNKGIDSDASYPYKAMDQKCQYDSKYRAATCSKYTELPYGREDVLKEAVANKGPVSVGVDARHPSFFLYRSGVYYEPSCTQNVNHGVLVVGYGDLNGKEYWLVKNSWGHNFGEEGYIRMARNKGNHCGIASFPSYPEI
Details: not given
The method, boiled down: as §2
Regarding `CC[C@H](C)[C@@H](C(=O)O[C@@H](CC(C)C)C(=O)N[C@@H](CC(C)C)C(=O)N[C@@H](C)/C=C/C(=O)N1C(=O)C=C(OC)[C@@H]1C)N(C)C` [GALLINAMIDE A], the half-inhibitory concentration (IC50) is 0.367 nM.
